Screens deposited in PubChem by Broad Institute.
Sampled rows, rich in hits. Any-hit rate of the full collection: about 1.5%.
AF4-AF9 inh: MLL-AF4/AF9 protein interaction inhibition | P42568 | AlphaScreen, biotin-AF4 peptide binding to FLAG-AF9 | inhibition, % at 10 µM | actives 0.47% (n = 350,000) | AID 651704;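 active = every replicate reaching a set inhibition limit, whatever the replicate mean, cut at about 25% in these data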;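 note: 0% = plate neutral control median and 100% = total signal loss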
S100A4 MyoIIA: S100A4-myosin IIA interaction inhibition; AID 652163; inhibition, % at 10.7 µM; S100A4/TAMRA-MyoIIA peptide fluorescence polarization; actives 0.14% (n = 360,000); P26447;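 active = mean inhibition of at least 70% across replicates, with every replicate also reaching that level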
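Test system: S100A4 monomer protein. Medium: HEPES buffer with Ca2+, pH 7.2. Reagent: fluorescent myosin IIA peptide, 5 nM. Compound dosing: single-point compound testing. Timing: 5 min between mix addition and reading. Benchmarks: DMSO neutral and TFP positive wells.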
dFosB act-1: enhances mouse delta FosB homodimer DNA binding; P13346; purified delta FosB, TAMRA-CDK5 oligo fluorescence polarization; percent of positive-control signal above neutral wells; activation, % at 25 µM; actives 0.99% (n = 340,000); AID 493131;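 active = mean activation above about 17%, with every replicate also reaching it, limit read from the data, passing the limit was not always enough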
RAD54 branch: inhibitors of human RAD54 branch migration; RAD54 Holliday junction branch migration, FAM/BHQ fluorescence; actives 0.14% (n = 360,000); AID 602329; Q92698; inhibition, % at 10.4 µM;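 active = mean normalized replicate activity at least 40 and at least half of replicates scoring 40 or more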;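 note: 0% = median of neutral control wells and 100% = median of positive control wells; inhibitors cause a drop in the FAM fluorescence signal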
Target sequence (Q92698 whole entry, looked up): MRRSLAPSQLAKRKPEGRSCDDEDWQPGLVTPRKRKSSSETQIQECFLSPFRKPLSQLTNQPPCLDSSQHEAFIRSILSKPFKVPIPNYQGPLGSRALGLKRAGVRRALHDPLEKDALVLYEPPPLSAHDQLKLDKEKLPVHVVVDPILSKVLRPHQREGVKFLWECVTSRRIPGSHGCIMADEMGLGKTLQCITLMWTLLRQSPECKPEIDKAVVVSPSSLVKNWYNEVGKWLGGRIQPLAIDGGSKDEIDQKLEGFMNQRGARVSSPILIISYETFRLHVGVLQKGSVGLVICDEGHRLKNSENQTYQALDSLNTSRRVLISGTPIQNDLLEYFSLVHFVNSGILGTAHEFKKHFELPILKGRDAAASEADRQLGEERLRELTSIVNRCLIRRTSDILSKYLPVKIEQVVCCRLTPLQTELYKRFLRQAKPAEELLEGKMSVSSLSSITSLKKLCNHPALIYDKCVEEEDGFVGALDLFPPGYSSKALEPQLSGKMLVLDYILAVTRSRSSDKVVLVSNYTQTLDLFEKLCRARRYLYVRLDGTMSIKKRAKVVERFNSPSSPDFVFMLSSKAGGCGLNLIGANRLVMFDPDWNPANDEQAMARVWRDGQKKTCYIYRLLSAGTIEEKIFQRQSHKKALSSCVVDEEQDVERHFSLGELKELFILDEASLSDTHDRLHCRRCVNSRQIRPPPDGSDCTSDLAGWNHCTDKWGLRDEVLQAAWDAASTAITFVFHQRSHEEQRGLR
RAD52 anneal inh: RAD52 (human) annealing inhibition | P43351 | recombinant RAD52 DNA annealing, FRET fluorescence | inhibition, % at 18.7 µM | actives 0.46% (n = 360,000) | AID 651710;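 active = every replicate showing at least 50% inhibition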
dFosB act-2: activators of mouse delta FosB homodimer DNA binding. activation, % at 24.9 µM. 2,400 tested, under 10 active. purified delta FosB, TAMRA-CDK5 oligo fluorescence polarization; normalised: neutral wells 0, positive control 100. shares compounds with dFosB act-1;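 active = highest replicate activation at or above 34% and every replicate reaching that threshold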;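 note: higher polarization means more probe DNA bound by delta FosB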
* marks the source's active call; other numbers are inactive results; nt = no result given.

SMILES | AF4-AF9 inh | S100A4 MyoIIA | dFosB act-1 | RAD54 branch | RAD52 anneal inh | dFosB act-2
O=C(CCN1C(=O)/C(=C/c2ccco2)SC1=S)Nc1ccc(C(=O)O)c(O)c1 | 6 | -49 | -13 | -87 | -365 | nt
Cc1ccc2nc(NC(=O)c3ccc4ncsc4c3)sc2c1 | -3 | -1 | 22* | 6 | -74 | -10
CC(C)[C@H](NC(=O)N1CC(=O)Nc2ccccc21)C(=O)N[C@H](C(=O)O)c1ccccc1 | 0 | 0 | -2 | -22 | -1 | nt
O=C(/C=C/c1ccccc1Cl)Nc1ccc2c(c1)C(=O)NC2=O | -5 | 4 | 20* | 1 | -74 | 0
COc1ccc(NC(=O)N(C)C[C@@H]2OCCCC[C@@H](C)Oc3ccc(NS(=O)(=O)c4cccs4)cc3C(=O)N([C@H](C)CO)C[C@@H]2C)cc1 | -10 | -3 | nt | -1 | -14 | nt
COc1ccc(OCC(=O)Nc2nc3cc4c(cc3s2)OCCO4)cc1 | -1 | -2 | 47* | 1 | -5 | 0
O=C(/C=C/c1ccccc1)Nc1nc(-c2ccncc2)cs1 | 1 | -5 | 17* | -10 | -14 | -9
COc1ccc(-c2c(C#N)c(N)nc(Sc3ccc(Cl)cc3)c2C#N)cc1 | -1 | -2 | 121* | nt | -12 | 2
O=C(Cn1nnc(-c2ccccc2)n1)NNC(=O)c1ccccc1 | -3 | -1 | -3 | nt | 8 | nt
CNC[C@@H]1Oc2ccc(NC(=O)CCCN(C)C)cc2C(=O)N([C@H](C)CO)C[C@@H]1C | 2 | 11 | nt | -7 | -3 | nt
COc1ccc(NS(=O)(=O)c2cccc(C(=O)N/N=C/c3ccc4c(c3)OCCO4)c2)cc1 | 0 | -1 | 25* | nt | -10 | -5
COc1ccc(C(=O)NCC(=O)N/N=C/c2cccnc2)cc1OC | 2 | 4 | -4 | -3 | -4 | nt
CC(OC(=O)c1cc(-c2cccnc2)nc2ccccc12)C(=O)Nc1ccc2ccccc2c1 (stereo unspecified) | 17 | -40 | 44* | nt | -45 | 7
Cc1ccc(NC(=O)Cn2cc(S(=O)(=O)c3ccc(F)cc3)c(=O)c3cc(F)ccc32)cc1 | 0 | -1 | -8 | 3 | -14 | nt
C[C@H](O)C#Cc1ccc2c(c1)O[C@@H](CN(C)C(=O)Nc1ccccc1)[C@H](C)CN([C@H](C)CO)S2(=O)=O | -1 | 10 | nt | 1 | -8 | nt
COc1ccc(NC(=O)Cc2c(C)n(C(=O)c3ccc(Cl)cc3)c3ccc(OC)cc23)cc1 | nt | nt | -7 | nt | nt | nt
O=C([C@@H]1[C@@H](CO)[C@@H]2Cn3c(cccc3=O)[C@H]1N2CC1CCCCC1)N1CCOCC1 | -1 | 56 | nt | 18 | 13 | nt
CC(C)C[C@@H](CN1CCCC1CN1C(=S)NC[C@@H]1Cc1ccc(O)cc1)N1C[C@H](Cc2ccc(O)cc2)N(CC2CCCCC2)C1=S (stereo partly specified) | 8 | 2 | 37* | -7 | -25 | 7
CCOC(=O)c1cnc2c(C(F)(F)F)cccc2c1NCCCN1CCOCC1 | 1 | 1 | -15 | 11 | -9 | nt
COc1cccc(Nc2nc3ccc(C(=O)c4ccccc4)cc3n3cnnc23)c1 | 3 | -1 | 19* | -2 | -60 | 0
CCS(=O)(=O)Nc1ccc2c(c1)C(=O)N(C)C[C@@H](OC)[C@@H](C)CN(C(=O)CN(C)C)[C@@H](C)CO2 | 0 | 6 | nt | -4 | 6 | nt
COc1ccccc1-c1oc2ccccc2c1C#CC1(N)CCCCC1 | 18 | -2 | 24* | -16 | -37 | -1
Cc1cc(Nc2ccc3c(c2)OCCO3)c2cc(Cl)ccc2n1 | nt | nt | 29* | nt | nt | -8
CC(C)C#Cc1cnc2c(c1)C(=O)N([C@@H](C)CO)C[C@H](C)[C@@H](CN(C)C(=O)c1cnccn1)O2 | -8 | 7 | nt | -6 | 11 | nt
CC(C)CC#Cc1cnc2c(c1)C(=O)N([C@@H](C)CO)C[C@H](C)[C@@H](CN(C)C(=O)CN1CCOCC1)O2 | -1 | -1 | nt | -3 | -10 | nt
C[C@@H]1CCCCO[C@H](CN(C)Cc2ccccc2)[C@H](C)CN([C@@H](C)CO)C(=O)c2cc(NC(=O)Nc3ccccc3)ccc2O1 | 14 | -7 | nt | -20 | 9 | nt
COc1ccc(C(=O)Nc2ccc(-c3nnn(CC(=O)N4CCN(C(=O)c5ccco5)CC4)n3)cc2)cc1 | nt | nt | 68* | nt | nt | -1
Cc1c(C(=O)Nc2ccc(F)cc2)cn2c(nc3ccccc32)c1C#N | -8 | -6 | 33* | -11 | -18 | -1
Cc1occc1C(=O)N/N=C/c1ccc(OCc2ccccc2)cc1 | -21 | 2 | 30* | nt | 3 | 3
COc1ccc(CNC(=O)C(NS(=O)(=O)c2ccc3c(c2)CCCN3C(C)=O)C(C)C)cc1 (stereo unspecified) | nt | nt | 0 | -9 | nt | nt
